From ChEMBL document CHEMBL1255269 (Antimicrob Agents Chemother, 2008)
Activity calls are given as the source filed them. No cut-off for these calls is given here.

Tests used:
[1] = test system: Salmonella typhimurium; assay: Antimicrobial activity against Salmonella enterica subsp. enterica serovar Typhimurium PT99/DAB69 at 4 ug/ml after 16 hrs; assay type: functional
In short: (§1)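 Killing curve in Mueller-Hinton broth inoculated with 5 × 10^5 CFU of the strain (grown in LB, 37°C, 16 h, static). […] Tenfold dilutions plated onto Mueller-Hinton agar at several time points after inoculation; the decrease in log10 CFU is read at 16 h.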

[2] = Cmax in pigeon at 30 mg/kg, po by naive pooling approach; assay type: ADME, organism-based; design: dose 30 mg/kg, route oral; conditions: columba livia, in vivo
In short: (§2)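 Crossover design, one week apart, 24 homing pigeons. […] Blood taken at 0.25–8 h, six samples per time point; plasma assayed by HPLC-UV (linear 0.05–20 μg/ml). Data fitted by naive pooling, iv biexponential and oral triexponential two-compartment models, plus nonlinear mixed-effects modelling; F derived from mean AUC0–∞.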

[3] = in vivo; conditions: columba livia, plasma, po, 30 mg/kg
[4] = Plasma protein binding in pigeon at 10 ug/ml; assay type: ADME, cell-free; conditions: columba livia, read-out: PPB (converted)
In short: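 Ultrafiltration through a 30K membrane, free drug in the ultrafiltrate measured by HPLC. Bound drug taken as total minus free.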

[5] = test system: Salmonella typhimurium; assay: Antimicrobial activity against Salmonella enterica subsp. enterica serovar Typhimurium PT99/DAB69 at 2 ug/ml after 16 hrs; assay type: functional; in short: as §1
[6] = test system: Salmonella typhimurium; assay: Antimicrobial activity against Salmonella enterica subsp. enterica serovar Typhimurium PT99/DAB69 in pigeon spleen assessed as decrease in bacterial count relative to untreated control; assay type: functional, organism-based
In short: (§3)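 Homing pigeons, 10 per group, housed individually. Crop inoculation with 10^8 CFU in 1 ml PBS. […] Tissue CFU per gram counted by plating tenfold dilutions on brilliant green agar, with enrichment in buffered peptone water and tetrathionate broth if direct plating was negative.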

[7] = test system: Salmonella typhimurium; assay: Antimicrobial activity against Salmonella enterica subsp. enterica serovar Typhimurium PT99/DAB69 in pigeon kidney assessed as decrease in bacterial count relative to untreated control; assay type: functional, organism-based; in short: as §3
[8] = Mean residence time in pigeon at 30 mg/kg, iv by naive pooling approach; assay type: ADME, organism-based; design: dose 30 mg/kg, route intravenous; conditions: columba livia, in vivo, read-out: Time; in short: as §2
[9] = Half life at beta phase in pigeon at 30 mg/kg, iv by naive pooling approach; assay type: ADME, organism-based; design: dose 30 mg/kg, route intravenous; conditions: columba livia, in vivo; in short: as §2
[10] = Tmax in pigeon at 30 mg/kg, po by naive pooling approach; assay type: ADME, organism-based; design: dose 30 mg/kg, route oral; conditions: columba livia, in vivo; in short: as §2
[11] = Volume of distribution in pigeon at 30 mg/kg, iv by naive pooling approach; assay type: ADME, organism-based; design: dose 30 mg/kg, route intravenous; conditions: columba livia, in vivo; in short: as §2
[12] = Oral bioavailability in pigeon at 30 mg/kg, po by naive pooling approach; assay type: ADME, organism-based; conditions: columba livia, in vivo; in short: as §2
[13] = Oral bioavailability in pigeon at 30 mg/kg, po; assay type: ADME, organism-based; conditions: columba livia, in vivo; in short: as §2
[14] = in vivo; conditions: columba livia, plasma, iv, 30 mg/kg
[15] = Half life at beta phase in pigeon at 30 mg/kg, po by naive pooling approach; assay type: ADME, organism-based; design: dose 30 mg/kg, route oral; conditions: columba livia, in vivo; in short: as §2
[16] = test system: Columba livia; assay: Drug uptake in Salmonella enterica subsp. enterica serovar Typhimurium PT99/DAB69 infected pigeon at 26 to 45 mg/kg; assay type: ADME, organism-based; design: dose 26-45 mg/kg; conditions: in vivo
[17] = Volume of distribution in central compartment in pigeon at 30 mg/kg, iv; assay type: ADME, organism-based; design: dose 30 mg/kg, route intravenous; conditions: columba livia, in vivo; in short: as §2
[18] = in vivo; conditions: columba livia, plasma, po, 30 mg/kg; remark: listed apart in the source
[19] = in vivo; conditions: columba livia, plasma, iv, 30 mg/kg; remark: listed apart in the source

CS(=O)(=O)c1ccc([C@@H](O)[C@@H](CF)NC(=O)C(Cl)Cl)cc1 [FLORFENICOL]
log10cfu [1]: 2 | Cmax [2]: 5100 ng/mL | AUC(0-inf) [3]: 13100 ng·h/mL | fraction unbound at 10 ug/ml [4]: 0.288 | log10cfu [5]: 1 | Activity [6]: inactive | Activity [7]: inactive | MRT [8]: 1.43 h | half-life [9]: 1.73 h | Tmax [10]: 0.69 h | Vd [11]: 2.02 L/kg | bioavailability [12]: 58.5% | bioavailability [13]: 60% | AUC(0-inf) [14]: 22700 ng·h/mL | half-life [15]: 2.69 h | Drug uptake [16]: 35 mg/kg | Vd [17]: 0.88 L/kg | AUC(0-inf) [18]: 12500 ng·h/mL | AUC(0-inf) [19]: 21300 ng·h/mL
